Experimental data collected from several papers.
Lines come from different studies, so protocols differ.
Target: Serine/threonine-protein kinase PLK1 (PLK1, Homo sapiens, UniProt P53350)

Structure (SMILES) | assay | setting | remaining binding
O=C(NCC1CCOCC1)c1n[nH]cc1NC(=O)c1c(F)cccc1F | binding, competition with immobilised ligand | 1 µM | 90%
C[C@H](c1cccc(C#N)c1)n1cc(Cl)cc(C(N)=O)c1=N | cell-free assay, competition with immobilised ligand | 1 µM | 89%
C=CC(=O)N1CCC(C(=O)NCC(=O)N2CCN(c3nc(-c4cnc(N)nc4C(F)F)nc(N4CCOCC4)n3)CC2)CC1 | binding, competition with immobilised ligand | 1 µM | 99%
CN(C)c1nccc(-c2cnn3ncccc23)n1 | binding | 1 µM | 56%
N#Cc1ccc(Nc2ccc3[nH]c(=O)[nH]c3c2)c(Cl)c1 | cell-free assay, competition with immobilised ligand | 1 µM | 100%
C[C@@H]1CN(c2ccc3ncc(-c4ccc5[nH]nc(C6CC6)c5c4)n3n2)C[C@H](C)O1 | binding, competition with immobilised ligand | 0.5 µM | 96%
c1ccc(N2CCN(Cc3nc4ccccc4[nH]3)CC2)nc1 | binding, competition with immobilised ligand | 1 µM | 100%
c1cnn2ncc(-c3ccnc(N4CCC45COC5)n3)c2c1 | binding | 1 µM | 72%
O=C(NCCCN1CCOCC1)c1ccc(Nc2nccc(-c3cc4ccccc4s3)n2)cc1 | binding, competition with immobilised ligand | 1 µM | 77%
Nc1ncc2c(n1)-c1c([nH]c3ccc(C#CC4CC4)cc13)CCCC2 | binding, competition with immobilised ligand | 1 µM | 68%
CNC(=O)[C@@H]1CC[C@@H](n2c(-c3ccc4cnccc4c3)nc3ccc(C(=O)NCc4cccc(C(N)=O)c4)cc32)C1 | binding, competition with immobilised ligand | 1 µM | 100%
F[C@@H]1CCN(c2nccc(-c3cnn4ncccc34)n2)C1 | binding | 1 µM | 100%
CCN1CCN(Cc2ccc(C(=O)Nc3ccc(C)c(Oc4ccc5c(c4)CC(=O)N5)c3)cc2C(F)(F)F)CC1 | binding, competition with immobilised ligand | 1 µM | 100%
Nc1cnc(N2CCc3cc(S(=O)(=O)Nc4c(F)cc(Cl)cc4F)cc(N4CCCC4=O)c32)nc1 | cell-free assay, competition with immobilised ligand | 1 µM | 100%
O=C(c1ccc(Nc2ncc(Cl)c(-c3ccc(Cl)s3)n2)cc1)N1CCC(N2CCCC2)CC1 | binding, competition with immobilised ligand | 1 µM | 61%
CCCOc1ccc([C@H]2[C@H](C(=O)O)[C@@H](c3ccc4c(c3)OCO4)CN2CC(=O)Nc2c(CC)cccc2CC)cc1 | cell-free assay, competition with immobilised ligand | 1 µM | 80%
COc1cnc(Nc2cccc(S(N)(=O)=O)c2)nc1N1CCN(c2ccccc2)C(=O)C1 | binding, competition with immobilised ligand | 1 µM | 80%
FC(F)(F)Oc1cccc(-c2cnc3ccc(-c4ccncc4)nn23)c1 | cell-free assay, competition with immobilised ligand | 5 µM | 93%
CN(CCCC(F)(F)F)c1nccc(-c2cnn3ncccc23)n1 | binding | 1 µM | 84%
Cc1cnc(Nc2ccc(C(=O)N3CCC(N4CCCC4)CC3)cc2)nc1-c1cc2ccccc2s1 | binding, competition with immobilised ligand | 1 µM | 37%
O=C(NCc1ncc(C(F)(F)F)cc1Cl)c1ccc2c(c1)C1(CCS(=O)(=O)CC1)[C@H](C1CC1)N2S(=O)(=O)c1ccc(F)cc1 | cell-free assay, competition with immobilised ligand | 1 µM | 86%
N[C@@H]1CCN(c2nccc(-c3cnn4ncccc34)n2)C1 | binding | 1 µM | 100%
CS(=O)(=O)NCC[C@H](NC(=O)c1cncc2c1cnn2-c1ccc(F)cc1)c1ccnc(S(C)(=O)=O)c1 | cell-free assay, competition with immobilised ligand | 1 µM | 100%
CNC(=O)c1ccccc1Nc1cc(Nc2ccc(N3CCOCC3)cc2OC)ncc1C(F)(F)F | binding, competition with immobilised ligand | 1 µM | < 10%
CCC(=O)N[C@@H]1CC[C@H](C(=O)N(C)c2ccc(-c3nc4ccccc4o3)cc2)C1 | cell-free assay, competition with immobilised ligand | 1 µM | 95%
C[C@H]1CCN(c2nccc(-c3cnn4ncccc34)n2)C1 | binding | 1 µM | 100%
